The target in experiment [1] is T1, PLCδ1-PH domain (Rattus norvegicus, UniProt P10688).
T1 sequence (P10688 1-131): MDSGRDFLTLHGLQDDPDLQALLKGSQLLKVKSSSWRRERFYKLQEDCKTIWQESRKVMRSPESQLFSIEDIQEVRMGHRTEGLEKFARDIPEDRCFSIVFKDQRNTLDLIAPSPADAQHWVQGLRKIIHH
Kind of experiment: Competitive surface plasmon resonance assay, PI. The experiment is classed as binding. The conditions noted are these: for inhibition at 5 µM: pH 7.4, read-out: Relative inhibitory activity (%), PI(4,5)P2/PLCδ1-PH. The method, boiled down:
(§1)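 L1 chip, 25 °C, 20 mM HEPES pH 7.4, 0.16 M KCl, 30 µL/min. Active surface PC/PE/PS/PIP (57:20:20:3): PI(4,5)P2 for rat PLCδ1-PH (1-131), PI(3,4,5)P3 for human AKT1-PH (1-121) and mouse GRP1-PH (1-127), PI(3,4)P2 for human TAPP1-PH (180-305). BSA-blocked PC/PE/PS reference. Domain (500 nM) preincubated 30 min with compound (0–20 or 0–200 µM). % inhibition from RU at 180 s; IC50 by Langmuir fit; triplicates.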
On the technique in general: SPR reads the build-up and loss of mass on a sensor chip optically.

The next experiment addresses TAPP1-PH domain (Homo sapiens, UniProt Q9HB21). Kind of experiment: Competitive surface plasmon resonance assay, PI. The experiment is classed as binding. The conditions noted are these: for inhibition at 5 µM: read-out: Relative inhibitory activity (%), PI(3,4)P2/TAPP1-PH. The method, boiled down:
as §1

The test system of experiment [2] is GFP-tagged PLCδ1-PH domain in A549 cells. Kind of experiment: Cellular translocation of GFP-tagged PLCδ1-PH domain. The class given is cell-based, Human. The conditions noted are these: 0–100 μM, 30 min. The method, boiled down:
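A549 cells grown on coverslips in RPMI-1640 with 10% heat-inactivated FBS and penicillin/streptomycin at 37 °C, 5% CO₂. Transfected 24 h after seeding with GFP-PLCδ1-PH using polyethylenimine in Opti-MEM, then returned to complete medium after 24 h. Cells washed into serum-free medium and exposed to test compound (5–100 µM; DMSO <5%) for 30 min. PBS-washed, fixed in 4% paraformaldehyde for 15 min, and imaged by confocal at 488 nm excitation.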

The target in the next experiment is T2, GRP1-PH domain (Mus musculus, UniProt O08967).
T2 sequence (O08967 264-380 limits assumed): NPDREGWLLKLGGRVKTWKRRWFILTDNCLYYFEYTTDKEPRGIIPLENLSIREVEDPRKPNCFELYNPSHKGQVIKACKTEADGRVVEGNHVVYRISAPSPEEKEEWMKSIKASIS
Kind of experiment: Competitive surface plasmon resonance assay, PI. The conditions noted are these: for inhibition at 5 µM: read-out: Relative inhibitory activity (%), PI(3,4,5)P3/GRP1-PH. The experiment is classed as binding. The gist of the method: as §1

Experiment [3] concerns the target T1, PLCδ1-PH domain. Kind of experiment: Isothermal titration calorimetry, PLCδ1-PH domain. The class given is binding. The conditions noted are these: 25 °C; 20 mM HEPES pH 7.4, 0.16 M KCl. The method, boiled down: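 Rat PLCδ1-PH domain (residues 1–131, E. coli BL21-DE3) at 200 μM, dialysed into 20 mM HEPES pH 7.4 with 0.16 M KCl. Titrated at 25 °C, 500 rpm, with 20 × 2 µL injections at 2.0 min intervals of test compound (2 mM) dissolved in the final dialysate. ΔG derived as ΔH − TΔS.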

For experiment [4], the target named is T3, AKT1-PH domain (Homo sapiens, UniProt P31749). In words: Isothermal titration calorimetry, AKT1-PH domain. The class given is binding. The conditions noted are these: 25 °C. The method, boiled down: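 Human AKT1-PH domain (residues 1–121, E. coli BL21-DE3) in the sample cell at 25 °C, 500 rpm. Titrated with 20 × 2 µL injections of test compound (2 mM) at 2.0 min intervals. ΔG derived as ΔH − TΔS.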
T3 sequence (P31749 1-121): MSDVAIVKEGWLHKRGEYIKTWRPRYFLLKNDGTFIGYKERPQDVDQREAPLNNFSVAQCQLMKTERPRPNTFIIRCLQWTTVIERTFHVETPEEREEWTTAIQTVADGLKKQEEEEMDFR

The target in experiment [5] is T1, PLCδ1-PH domain. In words: Circular dichroism of PLCδ1-PH domain with compounds. The conditions noted are these: PLCδ1-PH 1 μM; 10 mM phosphate, 10 mM NaCl, pH 7.2. The method, boiled down: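 Rat PLCδ1-PH domain (residues 1-131, expressed in E. coli BL21-DE3) is scanned by far-UV CD from 190 to 245 nm, alone and with test compounds present.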
Experiment [6] concerns the target T3, AKT1-PH domain. In words: Competitive surface plasmon resonance assay, PI. The class given is binding. The conditions noted are these: for inhibition at 5 µM: read-out: Relative inhibitory activity (%), PI(3,4,5)P3/AKT1-PH. The gist of the method: as §1
In experiment [7] the target is T1, PLCδ1-PH domain. In words: Liposome pull-down assay, PI. The class given is binding. The conditions noted are these: protein 50 μM; compound 100 μM; PC/PE/PS/PI(4,5)P2 (57:20:20:3). The gist of the method:
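Sucrose-loaded PC/PE/PS/PI(4,5)P₂ vesicles made by sonication and extrusion, pelleted at 100,000g, and resuspended in 20 mM Tris pH 7.4 with 100 mM KCl and 5 mM MgCl₂. Rat PLCδ1-PH domain incubated with vesicles (40 µg in 100 µL) for 30 min with 0.3 mg/mL BSA, with or without test compound; PC/PE/PS vesicles as control. Spun at 100,000g for 30 min at 4 °C; supernatant and pellet run on Coomassie-stained SDS-PAGE.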

Experiment [8] deals with T3, AKT1-PH domain. In words: Liposome pull-down assay, PI. The class given is binding. The conditions noted are these: protein 50 μM; compound 100 μM; PC/PE/PS/PI(3,4,5)P3 (57:20:20:3). The method, boiled down: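 Human AKT1-PH (1-121) is incubated 30 min with 40 µg sucrose-loaded, sonicated/extruded vesicles (± compound) in 20 mM Tris pH 7.4, 100 mM KCl, 5 mM MgCl2, 0.3 mg/mL BSA. Vesicles were pelleted beforehand at 100,000g, 4 °C. Bound and free protein are separated at 100,000g, 30 min, 4 °C. Supernatant and pellet are run on Coomassie-stained SDS-PAGE.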

Experiment [9] deals with T1, PLCδ1-PH domain. In words: Competitive protein-to-membrane FRET displacement assay. The experiment is classed as binding. The gist of the method:
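Rat PLCδ1-PH (1-131) is prebound to excess PC/PE/PS/dPE/PI(4,5)P2 (56:20:20:1:3) vesicles (100 µM total lipid) in 20 mM Tris pH 7.4, 0.16 M NaCl, at room temperature. Compound is titrated 0–70 µM. Protein-to-membrane FRET is read at ex 280/em 505 nm, corrected for PC/PE/PS/dPE (59:20:20:1) vesicles, dilution and dPE background. Apparent KI comes from a nonlinear least-squares fit.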

The source of these data is article PMC5668642 (Biochemistry and Biophysics Reports, 2015).

Molecules are shown by their SMILES.

Sequence of TAPP1-PH domain (Q9HB21 180-305): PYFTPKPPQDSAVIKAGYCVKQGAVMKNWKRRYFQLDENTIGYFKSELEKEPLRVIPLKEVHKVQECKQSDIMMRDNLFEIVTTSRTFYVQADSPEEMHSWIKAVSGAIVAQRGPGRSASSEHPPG

In the case of `Cn1cc(CO)nn1` [(1-methyl-1H-1,2,3-triazol-4-yl)methanol, reference compound], the “Effect on PLCδ1-PH domain binding to PC/PE/PS/PI(4,5)P2 liposome” value on PLCδ1-PH domain [1] (competitive SPR, negative control, data not shown) was “did not affect”.

For the compound `O=[N+]([O-])c1ccc(Cn2cc(CO)nn2)cc1` [CIP-1], the concentration for half-maximal inhibition (IC50) at TAPP1-PH domain was 647 ± 33 nM; at GRP1-PH domain, 145 ± 11 nM; on PLCδ1-PH domain [1], 113 ± 7 nM; on AKT1-PH domain [6], 175 ± 21 nM. In addition, the inhibition at 5 µM came out at 18 ± 2% on TAPP1-PH domain, 56 ± 3% on GRP1-PH domain, 83 ± 4% on PLCδ1-PH domain [1] and 44 ± 2% on AKT1-PH domain [6]. Besides, the “Displacement of PLCδ1-PH domain from plasma membrane (confocal images)” value in experiment [2] is on record as “extent of displacement of PLCδ1-PH domain from PM is lowered”. The “ITC titration behaviour with PLCδ1-PH domain” value at PLCδ1-PH domain [3] is recorded as “exothermic reaction with one-step binding mechanism”. At AKT1-PH domain [4], the “ITC titration behaviour with AKT1-PH domain” value is “exothermic reaction with two-step binding mechanism”. Further, the “Change in secondary structural pattern of PLCδ1-PH domain (far UV-CD)” value on PLCδ1-PH domain [5] is recorded as “almost no change”. Moreover, on PLCδ1-PH domain [7], the “Inhibition of PLCδ1-PH domain binding to PI(4,5)P2 containing liposomes (SDS-PAGE)” value was “not that efficient in displacing the PLCδ1-PH domain”. Also, the “Inhibition of PI(3,4,5)P3/AKT1-PH domain interaction (SDS-PAGE)” value on AKT1-PH domain [8] is “more strongly than compound CIP-4”. On PLCδ1-PH domain [9], this compound gave a Ki of 60400 nM.

With `OCc1cn(Cc2ccccc2)nn1` [CIP-2], the IC50 on TAPP1-PH domain came out at 106 ± 8 nM; at GRP1-PH domain, 216 ± 9 nM; at PLCδ1-PH domain [1], 159 ± 11 nM; on AKT1-PH domain [6], 315 ± 32 nM. Besides, the inhibition at 5 µM at TAPP1-PH domain came to 41 ± 4%; on GRP1-PH domain it was 58 ± 5%; at PLCδ1-PH domain [1] it was 62 ± 3%; on AKT1-PH domain [6], 55 ± 2%.

As for `CCOC(=O)Cn1cc(CO)nn1` [CIP-3], the inhibition at 5 µM at AKT1-PH domain [6] was found to be 4 ± 1%.

Usually IC50 stands for the concentration that inhibits the measured activity by half. Low readings indicate greater potency, high ones weaker potency. Usually Ki stands for the equilibrium dissociation constant of an inhibitor or competing ligand from its target.
